# Measured values: PMC3226999 (Food chemistry, 2012)
# “Also recorded” adds a separate entry of the source.
# Legend:
# [1] = system: caspase-3 and −7 activity in MDA-MB-231 cells; test: Caspase-Glo 3/7 luminometric assay in cells; type: cell-based, human; settings: for reduction of staurosporine-induced caspase-3/−7 activity: 1 μM staurosporine plus flavonoid 200, 100, 25 μM, 24 h (Figure 3B); for caspase-3 or −7 activity in treated cells versus DMSO control: 200 μM flavonoid or 1 μM staurosporine, 24 h (Figure 3A)
# Method in brief: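 MDA-MB-231 cells were grown in high-glucose DMEM with 10% BGS at 37 °C and 5% CO2. They were seeded at 0.5 × 10^4 cells/well, then treated after 24 h with test compound and/or staurosporine for 24 h. Alternatively, medium was replaced with 200 μM compound plus 1 μM staurosporine just before assay. Caspase-3/7 activity was read by Caspase-Glo 3/7 luminescence as fold activation over DMSO-treated cells (n=3, standard error of margin, t-test).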
# [2] = system: purified recombinant caspase-1, −3, and −7; test: Preliminary survey of inhibition of purified recombinant activated caspases; type: biochemical; settings: for inhibition of purified caspase-1, −3, or −7 activity: 200 μM, 100 μM, 50 μM flavonoid (Figure 4); for caspase specificity: among caspase-1, −3, −7
# [3] = target: T1, recombinant caspase-3 (Homo sapiens, UniProt P42574); type: biochemical
# T1 sequence (P42574 29-175 limits assumed): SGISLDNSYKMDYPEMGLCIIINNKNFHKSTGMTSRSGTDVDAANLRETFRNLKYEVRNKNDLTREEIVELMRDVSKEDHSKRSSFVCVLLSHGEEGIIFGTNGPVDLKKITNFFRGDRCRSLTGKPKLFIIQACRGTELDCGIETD
# T1 sequence (P42574 176-277 limits assumed): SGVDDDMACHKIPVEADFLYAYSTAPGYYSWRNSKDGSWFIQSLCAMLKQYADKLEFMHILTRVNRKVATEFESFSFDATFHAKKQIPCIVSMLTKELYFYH
SMILES,reduction of staurosporine-induced caspase-3/−7 activity [1],caspase-3 or −7 activity in treated cells versus DMSO control [1],"inhibition of purified caspase-1, −3, or −7 activity [2]",caspase specificity [2],IC50 [3],"type of caspase inhibition ([2]; Lineweaver-Burk plots, caspase-1, −3, −7)"
"O=c1c(O)c(-c2ccc(O)c(O)c2)oc2cc(O)cc(O)c12 [Quercetin, quercetin]",able to reduce the staurosporine-induced activity,increase caspase-3 or −7 activity only slightly,"significant, dose-dependent inhibition",specificity for caspase-3,,
"O=c1cc(-c2ccc(O)c(O)c2)oc2cc(O)cc(O)c12 [Luteolin, luteolin]",reduction in activity was dose dependent,decrease in caspase-3 or −7 activity,"significant, dose-dependent inhibition",,,
"O=c1c(-c2ccc(O)cc2)coc2cc(O)ccc12 [Daidzein, daidzein]",,,did not exhibit strong dose-dependent inhibition; also recorded: unable to inhibit caspase activity,,,
"CN[C@@H]1C[C@H]2O[C@@](C)([C@@H]1OC)n1c3ccccc3c3c4c(c5c6ccccc6n2c5c31)C(=O)NC4 [Staurosporine, staurosporine, reference compound]",,very strong caspase-3 or −7 activation,,,,
"O=c1c(-c2ccc(O)cc2)coc2cc(O)cc(O)c12 [Genistein, genistein]",,,unable to inhibit caspase activity,,,
"O=c1cc(-c2ccccc2)oc2cc(O)cc(O)c12 [Chrysin, chrysin]",,,did not exhibit strong dose-dependent inhibition,,,
"O=c1cc(-c2ccc(O)cc2)oc2cc(O)cc(O)c12 [Apigenin, apigenin]",reduction in activity was dose dependent,decrease in caspase-3 or −7 activity,did not exhibit strong dose-dependent inhibition,,,
"O.Oc1cc(O)c2c(c1)O[C@H](c1ccc(O)c(O)c1)[C@@H](O)C2 [Catechin, catechin]",,,did not exhibit strong dose-dependent inhibition,,,
"O=c1c(O)c(-c2ccc(O)cc2)oc2cc(O)cc(O)c12 [Kaempferol, kaempferol]",reduction in activity was dose dependent,decrease in caspase-3 or −7 activity,"significant, dose-dependent inhibition",,,
"O=C1C[C@@H](c2ccc(O)cc2)Oc2cc(O)cc(O)c21 [Narigenin, naringenin]",,,did not exhibit strong dose-dependent inhibition,,,
"O=c1c(O)c(-c2cc(O)c(O)c(O)c2)oc2cc(O)cc(O)c12 [Myricetin, myricetin]",able to reduce the staurosporine-induced activity,,"significant, dose-dependent inhibition; also recorded: one of the more potent inhibitors",specificity for caspase-1,25 µM,competitive
